Results as given in ChEMBL document CHEMBL4024778, “From Experiments to a Fast Easy-to-Use Computational Methodology to Predict Human Aldehyde Oxidase Selectivity and Metabolic Reactions” (J Med Chem, 2018).

Experiments:
Liver [1] = assay: Drug metabolism in human liver microsomes assessed as formation of 2-(pyrrolidin-1-yl)aniline after 60 mins; format: ADME, microsome; conditions: 1 h
Liver [2] = assay: Drug level in human liver microsomes treated with N1-(Naphthalen-2-yl)-N2-(pyrimidin-2-yl)ethane-1,2-diamine after 60 mins by LC-MS/MS analysis; format: ADME, microsome; conditions: 1 h
Cytochrome P450 3A4 [3] = target: T1, Cytochrome P450 3A4 (Homo sapiens, UniProt P08684); assay: Drug level treated with N1-(Naphthalen-2-yl)-N2-(pyrimidin-2-yl)ethane-1,2-diamine assessed as CYP3A4 (unknown origin)-mediated metabolite formation after 60 mins; format: ADME; conditions: 1 h
T1 sequence (P08684 whole entry): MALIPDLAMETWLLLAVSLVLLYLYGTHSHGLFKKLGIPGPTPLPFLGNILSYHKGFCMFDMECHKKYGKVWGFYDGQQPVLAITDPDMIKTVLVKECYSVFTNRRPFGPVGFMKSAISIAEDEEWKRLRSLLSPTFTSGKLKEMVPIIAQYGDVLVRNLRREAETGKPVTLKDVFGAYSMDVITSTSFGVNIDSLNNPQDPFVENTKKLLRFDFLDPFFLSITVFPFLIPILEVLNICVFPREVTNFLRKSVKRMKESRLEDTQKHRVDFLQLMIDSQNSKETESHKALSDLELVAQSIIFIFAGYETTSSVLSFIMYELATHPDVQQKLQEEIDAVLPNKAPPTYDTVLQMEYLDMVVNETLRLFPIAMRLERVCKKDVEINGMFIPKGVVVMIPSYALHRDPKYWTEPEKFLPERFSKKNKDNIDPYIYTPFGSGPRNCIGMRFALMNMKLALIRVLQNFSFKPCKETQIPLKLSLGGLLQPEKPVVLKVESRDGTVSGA

Liver [4] = assay: Drug level in human liver microsomes treated with N-((1H-Indol-2-yl)methyl)-2-(pyrrolidin-1-yl)aniline after 60 mins; format: ADME, microsome
Liver [5] = assay: Drug level in human liver cytosol treated with N-(2-(Pyrrolidin-1-yl)phenyl)-1H-indole-2-carboxamide at 10 uM after 60 mins by LC-MS/MS analysis; format: ADME, tissue-based
Summary of the method: (§1)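 Pooled human liver cytosol incubated with 10 μM substrate at pH 7.4 and 37 °C with 1 mM MgCl2·6H2O. Reactions stopped at 0 and 60 min with ice-cold acetonitrile containing 0.6 μM labetalol as internal standard, alongside a compound-free blank. Protein removed by centrifugation. Supernatant analysed by LC-MS/MS on a QTOF with electrospray ionization, using one of three reversed-phase gradient methods.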

Liver [6] = assay: Drug metabolism in human liver cytosol assessed as formation of 3-(2-(pyrimidin-2-ylamino)ethylamino)quinoxalin-2(1H)-one at 10 uM after 60 mins by LC-MS/MS analysis; format: ADME, tissue-based; summary of the method: as §1
Liver [7] = assay: Drug metabolism in human liver microsomes after 60 mins; format: ADME, microsome; conditions: 1 h
Liver [8] = assay: Drug metabolism in human liver cytosol assessed as formation of 2-(pyrrolidin-1-yl)aniline at 10 uM after 60 mins by LC-MS/MS analysis; format: ADME, tissue-based; conditions: 1 h; summary of the method: as §1
Liver [9] = assay: Drug level in human liver cytosol treated with N1-(pyrimidin-2-yl)-N2-(quinoxalin-2-yl)ethane-1,2-diamine at 10 uM after 60 mins by LC-MS/MS analysis; format: ADME, tissue-based; conditions: 1 h; summary of the method: as §1
Liver [10] = assay: Drug metabolism in human liver microsomes assessed as formation of 2-(pyrimidin-2-ylamino)ethanol after 60 mins; format: ADME, microsome; conditions: 1 h
Cytochrome P450 3A4 [11] = target: T1, Cytochrome P450 3A4; assay: Drug metabolism assessed as CYP3A4 (unknown origin)-mediated formation of 2-(pyrimidin-2-ylamino)ethanol after 60 mins; format: ADME; conditions: 1 h

c1ccc(N2CCCC2)c(NCc2cc3ccccc3[nH]2)c1
Drug metabolism (Liver [1]): Metabolite_Detected

OCCNc1ncccn1
Drug metabolism (Liver [2]): Metabolite_Detected
Drug metabolism (Cytochrome P450 3A4 [3]): Metabolite_Detected

Nc1ccccc1N1CCCC1
Drug metabolism (Liver [4]): Metabolite_Detected
Drug metabolism (Liver [5]): Metabolite_Detected

c1cnc(NCCNc2cnc3ccccc3n2)nc1
Drug metabolism (Liver [6]): Metabolite_Detected
Drug metabolism (Liver [7]): Metabolite_Notdetected

O=C(Nc1ccccc1N1CCCC1)c1cc2ccccc2[nH]1
Drug metabolism (Liver [8]): Metabolite_Detected
Drug metabolism (Liver [7]): Metabolite_Notdetected

O=c1[nH]c2ccccc2nc1NCCNc1ncccn1
Drug metabolism (Liver [9]): Metabolite_Detected

c1cnc(NCCNc2ccc3ccccc3c2)nc1
Drug metabolism (Liver [10]): Metabolite_Detected
Drug metabolism (Cytochrome P450 3A4 [11]): Metabolite_Detected
